Laboratory results as given in ChEMBL document CHEMBL3864147, “Antioxidant and anti-inflammatory neolignans from the seeds of hawthorn” (Bioorg Med Chem Lett, 2016).

What was measured:
[1] = Antiinflammatory activity in mouse RAW264.7 cells assessed as inhibition of LPS-induced nitric oxide production after 24 hrs by Griess assay; format: functional, cell-based; settings: RAW264.7, 24 h
In short: (§1)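 RAW264.7 cells (5 × 10^5/mL) pre-treated with samples at 100, 50, 10 or 1 µM, then LPS (100 ng/mL) for 24 h. Nitrite in medium measured by mixing with equal volume Griess reagent (1% sulfanilamide in 5% H3PO4, 0.1% N-naphthyl-ethylenediamine), 10 min at 37 °C, absorbance 540 nm; quantified against NaNO2 standard curve; minocycline as positive control.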

[2] = Antioxidant activity assessed as ferric ion reducing activity by measuring Fe2+ levels using fe3+-TPTZ at 375 ug/ml after 30 mins by FRAP assay; format: functional
In short: (§2)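 FRAP reagent: 300 mM acetate buffer pH 3.6, 10 mM TPTZ in 40 mM HCl, 20 mM FeCl3. Sample (3000, 1500, 750, 375 µg/mL solutions) mixed with reagent, 30 min at 37 °C, absorbance 593 nm. Values expressed as µM Fe2+ from FeSO4 calibration curve (5–450 µM).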

[3] = Antioxidant activity assessed as ferric ion reducing activity by measuring Fe2+ levels using fe3+-TPTZ at 1500 ug/ml after 30 mins by FRAP assay; format: functional; in short: as §2
[4] = Antiinflammatory activity in mouse RAW264.7 cells assessed as inhibition of LPS-induced nitric oxide production at 50 uM after 24 hrs by Griess assay relative to control; format: functional; settings: RAW264.7, 24 h; in short: as §1
[5] = Antiinflammatory activity in mouse RAW264.7 cells assessed as inhibition of LPS-induced TNFalpha production at 1 uM after 24 hrs by ELISA relative to control; format: functional; settings: RAW264.7, 24 h
In short: (§3)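 RAW264.7 cells plated at 5 × 10^5/mL, pre-treated with samples at 100, 50, 10 or 1 µM, then stimulated with LPS (100 ng/mL) for 24 h. TNF-α in the medium measured by ELISA kit per manufacturer's instructions and quantified from a standard curve; silybin as positive control.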

Mus musculus = organism: Mus musculus; assay: Cytotoxicity against mouse RAW264.7 cells assessed as effect on cell viability at 100 uM preincubated for 1 hr followed by LPS stimulation measured after 24 hrs by MTT assay; format: toxicity, cell-based; settings: raw264.7, 24 h
In short: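 RAW264.7 cells in DMEM with 10% FBS and penicillin/streptomycin at 37 °C, 5% CO2, seeded 5 × 10^5 cells/well; treated with samples (100 µM) 1 h, then LPS (100 ng/mL) 24 h. MTT (0.25 mg/mL) added for 4 h; formazan read at 540 nm; untreated cells as control.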

[6] = Antiinflammatory activity in mouse RAW264.7 cells assessed as inhibition of LPS-induced nitric oxide production at 100 uM after 24 hrs by Griess assay relative to control; format: functional; settings: RAW264.7, 24 h; in short: as §1
[7] = Antioxidant activity assessed as ferric ion reducing activity by measuring Fe2+ levels using fe3+-TPTZ at 3000 ug/ml after 30 mins by FRAP assay; format: functional; in short: as §2
[8] = Antiinflammatory activity in mouse RAW264.7 cells assessed as inhibition of LPS-induced nitric oxide production at 10 uM after 24 hrs by Griess assay relative to control; format: functional; settings: RAW264.7, 24 h; in short: as §1
[9] = Antiinflammatory activity in mouse RAW264.7 cells assessed as inhibition of LPS-induced TNFalpha production at 10 uM after 24 hrs by ELISA relative to control; format: functional; settings: RAW264.7, 24 h; in short: as §3
[10] = Antiinflammatory activity in mouse RAW264.7 cells assessed as inhibition of LPS-induced nitric oxide production at 1 uM after 24 hrs by Griess assay relative to control; format: functional; settings: RAW264.7, 24 h; in short: as §1
[11] = Antiinflammatory activity in mouse RAW264.7 cells assessed as inhibition of LPS-induced TNFalpha production at 50 uM after 24 hrs by ELISA relative to control; format: functional; settings: RAW264.7, 24 h; in short: as §3
[12] = Antiinflammatory activity in mouse RAW264.7 cells assessed as inhibition of LPS-induced TNFalpha production after 24 hrs by ELISA; format: functional, cell-based; settings: RAW264.7, 24 h; in short: as §3
[13] = Antioxidant activity assessed as DPPH radical scavenging activity incubated in dark for 30 mins; format: functional
In short: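 Samples (0.4 mM stock, 5–40 µL series) and DPPH (2 mM stock, 20 µL) in ethanol, made to 200 µL with ethanol; incubated 30 min in dark at 37 °C; absorbance at 517 nm. Ethanol replaced sample as blank.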

[14] = Antiinflammatory activity in mouse RAW264.7 cells assessed as inhibition of LPS-induced TNFalpha production at 100 uM after 24 hrs by ELISA relative to control; format: functional; settings: RAW264.7, 24 h; in short: as §3
[15] = Antioxidant activity assessed as ferric ion reducing activity by measuring Fe2+ levels using fe3+-TPTZ at 750 ug/ml after 30 mins by FRAP assay; format: functional; in short: as §2
[16] = Antioxidant activity assessed as ABTS radical scavenging activity after 30 mins; format: functional
In short: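 ABTS radical generated by 7 mM ABTS plus 2.4 mM potassium persulfate, 12 h dark at room temperature, diluted in ethanol to OD 0.700 at 734 nm. Samples at several concentrations mixed with ABTS+ solution, 30 min at 37 °C, read at 734 nm; ethanol blank; percent scavenging calculated relative to blank.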

Compound	IC50 [1]	Activity [2]	Activity [3]	inhibition at 50 µM [4]	inhibition at 1 µM [5]	Activity (Mus musculus)	inhibition at 100 µM [6]	Activity [7]	inhibition at 10 µM [8]	inhibition at 10 µM [9]	inhibition at 1 µM [10]	inhibition at 50 µM [11]	IC50 [12]	IC50 [13]	inhibition at 100 µM [14]	Activity [15]	IC50 [16]
COc1cc([C@H](O)[C@@H](CO)Oc2ccc([C@@H](O)[C@H](O)CO)cc2OC)ccc1O	> 100 µM	9.4 µmol/L	29.4 µmol/L	3.1%	3.9%	Non-Toxic	6.3%	55.8 µmol/L	1.1%	26.2%	-3.6%	32.3%	84.4 µM	82.4 µM	55.6%	16 µmol/L	9.5 µM
COc1cc([C@@H](O)[C@@H](CO)Oc2ccc([C@@H](OC)[C@H](O)CO)cc2OC)ccc1O	> 100 µM	32.5 µmol/L	78.3 µmol/L	3.8%	4.5%	Non-Toxic	8.2%	102 µmol/L	-2.2%	24.5%	0.3%	42.4%	47.9 µM	114 µM	69.3%	54.1 µmol/L	12.9 µM
